RBBP9 inhibitor: human RBBP9 inhibitors, primary screen, biochemical, fluorescence polarization, FP-Rh probe, HTS; inhibition, % at 7.94 µM; AID 1515, 2009; Serine hydrolase RBBP9 (Homo sapiens), O75884; recombinant RBBP9; 220,000 tested, 0.2% active;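 active = inhibition above the campaign mean of all tested compounds plus 3 SD, cut at about 14% in these data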
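Measured by – fluorescence polarization · Test system – RBBP9 protein · Input – 2.5 µM RBBP9 dispensing solution, before mixing · Measure – percent inhibition from mP, scaled between DMSO and no-protein wells · Benchmarks – DMSO-treated enzyme wells and wells lacking RBBP9 · Times – preincubation 30 min plus labeling 45 min at 25 °C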
LYPLA2 inh: LYPLA2 inhibitors, primary screen, counter-screen for PME1 inhibitor project, biochemical, fluorescence polarization, FP-Rh probe ABPP; recombinant LYPLA2; inhibition, % at 5.9 µM; 320,000 tested, 0.38% active; AID 2177, 2009;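 active = inhibition above the screen-wide mean plus 3 SD, limit set per campaign, cut at about 26% in these data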
Target sequence (O95372 whole entry, looked up): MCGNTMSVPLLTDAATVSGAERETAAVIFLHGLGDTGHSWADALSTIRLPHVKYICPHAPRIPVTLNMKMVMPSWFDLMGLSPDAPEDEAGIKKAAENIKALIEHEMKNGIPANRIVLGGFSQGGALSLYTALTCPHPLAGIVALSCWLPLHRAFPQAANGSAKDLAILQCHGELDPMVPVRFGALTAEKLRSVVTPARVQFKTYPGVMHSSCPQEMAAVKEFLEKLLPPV
Fam108B inh: mouse Fam108B serine hydrolase inhibitors, primary screen, counter-screen for RBBP9 inhibitor project, biochemical, fluorescence polarization; inhibition, % at 9.51 µM; AID 1947, 2009; recombinant Fam108B, FP-Rh probe fluorescence polarization; 300,000 tested, 0.33% active;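 active = inhibition above the screen mean inhibition plus 3 SD, computed separately per campaign, cut at about 18% in these data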;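 note: inhibitors lower polarization as less probe binds the enzyme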
PME-1 inh: PME-1 inhibitors via competitive probe labeling, primary screen, biochemical, fluorescence polarization, FP-Rh probe, HTS | recombinant PME-1 | Protein phosphatase methylesterase 1 (Homo sapiens), Q9Y570 | AID 2130, 2009 | inhibition, % at 5.9 µM | 320,000 tested, 0.53% active;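 active = inhibition above the campaign mean of all compounds plus 3 SD, cut at about 26% in these data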;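 note: competitive labeling of PME-1 active site by serine hydrolase directed probe; inhibitors block probe labeling so polarization falls and inhibition rises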
Target sequence (Q9Y570 whole entry, looked up): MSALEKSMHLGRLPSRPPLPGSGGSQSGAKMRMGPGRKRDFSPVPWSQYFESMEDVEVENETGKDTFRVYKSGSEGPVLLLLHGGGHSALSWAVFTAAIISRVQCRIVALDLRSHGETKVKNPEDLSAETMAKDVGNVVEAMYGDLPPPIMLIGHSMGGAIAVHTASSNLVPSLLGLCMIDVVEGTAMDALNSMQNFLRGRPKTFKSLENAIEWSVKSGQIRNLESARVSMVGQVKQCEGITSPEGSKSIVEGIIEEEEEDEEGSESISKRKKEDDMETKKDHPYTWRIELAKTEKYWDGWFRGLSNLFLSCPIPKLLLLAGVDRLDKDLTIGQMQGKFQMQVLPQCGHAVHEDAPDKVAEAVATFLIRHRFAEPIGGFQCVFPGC
PAD4 inh: human PAD4 inhibitors, primary screen, biochemical, fluorescence polarization, 1536-well format. recombinant PAD4, RCA probe fluorescence polarization. inhibition, % at 6.36 µM. 330,000 tested, 0.41% active. AID 485272, 2010;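 active = percent inhibition above a cutoff equal to the mean of all tested compounds plus 3 SD, cut at about 15% in these data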
LYPLA1 counter: LYPLA1 inhibitors, primary screen, counter-screen for PME1 inhibitor project, biochemical, fluorescence polarization, FP-Rh probe ABPP | recombinant LYPLA1 | inhibition, % at 5.9 µM | 320,000 tested, 0.16% active;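 active = inhibition above the mean of all tested compounds plus 3 SD, set per campaign, cut at about 14% in these data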;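 note: inhibitors block serine hydrolase probe labeling of LYPLA1 so polarization falls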
Fam108b inh conf: mouse Fam108b serine hydrolase inhibitors, confirmation, counter-screen for RBBP9 inhibitor project, biochemical, fluorescence polarization, triplicate | recombinant Fam108b, FP-Rh probe fluorescence polarization | shares compounds with Fam108B inh | inhibition, % at 9.51 µM | 930 tested, 44% active;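 active = inhibition above a limit from the primary screen, the mean over all compounds plus 3 SD, cut at about 19% in these data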;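 note: inhibitors free the probe so polarization falls as inhibition rises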
Fam108b inh: inhibition of mouse Fam108b by HTS hits, late-stage follow-up, biochemical, gel-based ABPP, soluble recombinant form; shares compounds with Fam108B inh; fluorophosphonate probe; 260 tested, 44% active; inhibition, % at 20 µM; in the data active = inhibition above about 40%
A number is an active result; – = inactive; · = no result shown; + = active, no number. This is a sample that favours compounds with a hit; in the whole collection about 1.3% have one here.

SMILES | RBBP9 inhibitor | LYPLA2 inh | Fam108B inh | PME-1 inh | PAD4 inh | LYPLA1 counter | Fam108b inh conf | others
CCOC(=O)C1=C(C)Nc2ccccc2N/C1=N\S(=O)(=O)c1ccc(Cl)cc1 | · | – | · | – | – | – | ·
COc1ccc(S(=O)(=O)N2CCCC(C(=O)NCC3CCCO3)C2)cc1OC (configuration not stated) | · | – | – | – | – | – | ·
Cc1cccc(C(=O)Oc2ccccc2/C=N/Nc2ccc([N+](=O)[O-])cc2)c1 | – | – | 25 | – | – | – | –
CC(C)Oc1ccc(CCC(=O)N/N=C/c2ccc3c(c2)OCO3)cc1 | · | – | 25.5 | 41.4 | – | – | –
CCn1c2ccccc2c2cc(NC(=O)c3cc(OC)c(OC)c(OC)c3)ccc21 | – | – | 19 | – | – | – | –
Oc1ccc(/C=N/Nc2nc(-c3cccnc3)nc3ccccc23)c(O)c1 | – | – | 51.9 | 52.3 | – | – | –
CC(=O)c1c2c3c(cccc3n(C)c1=O)C(=O)c1ccccc1-2 | · | – | – | – | – | – | ·
Fc1ccc(OCc2nc3ccccc3s2)cc1 | – | – | – | – | – | – | ·
COc1ccc(Cl)cc1C(=O)NNC(=O)c1cc2ccccc2o1 | · | · | · | · | – | · | ·
O=C(NC1CC(=O)N(c2cccc(F)c2)C1)C(=O)c1c[nH]c2ccccc12 (configuration not stated) | · | – | – | – | – | – | ·
COc1cccc(/C=N/Nc2ccnc(=O)[nH]2)c1O | · | – | – | – | – | – | ·
COc1ccc(NC2CCCN(C(=O)CSc3ccccn3)C2)cc1OC (configuration not stated) | · | – | – | – | – | – | ·
COc1ccc(S(=O)(=O)NCc2ccc(C(=O)N3CCN(c4ccccn4)CC3)cc2)cc1 | – | – | – | – | – | – | ·
COc1ccc(CN2CCN(CCc3ccccc3)C(CCO)C2)c(O)c1 (configuration not stated) | – | – | – | – | – | – | ·
Cc1cc(C(=O)O)ccc1-n1c(C)ccc1C | – | – | 24 | – | – | – | –
COc1ccc(-n2nc(C(=O)NCC(=O)NCCN(C)C)c3ccccc3c2=O)cc1 | · | – | – | – | – | – | ·
CC1Oc2ccccc2N(CC(=O)N2CCCC2)C1=O (configuration not stated) | · | – | – | – | – | – | ·
COc1ccc(NC(=O)c2cc(CC(C)C)nc3ccccc23)cc1 | · | – | – | – | – | – | ·
O=[N+]([O-])c1ccc(N/N=C/c2cccc(O)c2O)cc1 | · | – | 19 | 33 | – | – | 93
O=C(O)c1cccc(-n2cccc2/C=C/[N+](=O)[O-])c1 | – | – | 24.7 | – | – | – | –
CC(Sc1nnc(NC2CCCCC2)s1)C(=O)Nc1ccc2c(c1)C(=O)c1ccccc1C2=O (configuration not stated) | – | – | 27.4 | 31.9 | – | – | –
COc1ccc(NC(=O)c2ccc(NC(=O)C(C)C)cc2)c([N+](=O)[O-])c1 | – | – | – | – | – | – | ·
CCCCCn1nc(C(=O)N2CCc3ccccc32)c2ccccc2c1=O | · | – | · | – | – | – | ·
CCOC(=O)c1c(C)[nH]c(C2=NNC(=Nc3cccc(Cl)c3)SC2)c1C | – | – | 21.6 | 34.4 | – | – | –
Cc1ccc(S(=O)(=O)/N=C2/C=C(Sc3ncn[nH]3)C(=O)c3ccccc32)c(C)c1 | – | 31 | 60 | 36 | 16 | – | 34
SMILES | RBBP9 inhibitor | LYPLA2 inh | Fam108B inh | PME-1 inh | PAD4 inh | LYPLA1 counter | Fam108b inh conf | others
COc1cccc(/C=N/Nc2ccc([N+](=O)[O-])cn2)c1O | · | – | 51 | 75 | – | – | –
O=[N+]([O-])c1ccc2nc(-c3ccc(Cl)cc3)[nH]c2c1 | – | – | 19.5 | – | – | – | –
Cc1ccc2nc(-c3cccc(N)c3)[nH]c2c1 | – | – | – | – | – | – | ·
O=C(N/N=C/c1ccc([N+](=O)[O-])cc1)c1ccccc1OCc1ccccc1 | · | – | – | – | – | – | ·
C/C(=N\NC(=O)c1ccccc1O)C1C(=O)c2ccccc2C1=O | – | – | 51 | – | – | – | 51
CC(=O)Oc1cc2c3c(c1)/C(=C1/SC(=S)NC1=O)C(=O)N3C(C)(C)C=C2C | – | – | 19 | – | – | – | 22
Oc1ccc(Cl)cc1CNc1cccc2cccnc12 | · | – | 20.8 | – | – | – | –
O=C(O)c1ccc(N=NNc2cccc([N+](=O)[O-])c2)cc1 | – | – | – | – | – | – | ·
Cc1ccc2c(c1)N(CC(=O)N1CCCCCC1)C(=O)C(C)O2 (configuration not stated) | · | – | – | – | – | – | ·
COc1ccc(N2CCN(C(=O)Cn3cnc4c3c(=O)n(C)c(=O)n4C)CC2)cc1 | – | – | – | – | – | – | ·
Cc1cc(F)ccc1NC(=O)Cn1c(C)csc1=O | · | – | · | – | – | – | ·
C/C(=N\NC(=O)CC1N=C(Cc2ccccc2)NNC1=O)c1ccccc1 (configuration not stated) | – | – | – | – | – | – | ·
Cc1cc(N/N=C/c2ccc(O)c(C)c2O)nc(-c2ccccc2O)n1 | – | – | 43.0 | 61.9 | – | – | –
O=C(N/N=C/c1ccc([N+](=O)[O-])cc1)c1ccc(COc2ccccc2-c2ccccc2)cc1 | – | – | 25.6 | – | – | – | –
Cc1ccc(N(C)S(=O)(=O)c2cccc(C(=O)OCC(=O)c3c(N)n(C)c(=O)n(C)c3=O)c2)cc1 | · | · | · | · | – | · | ·
Cc1c(O)ccc(/C=N/Nc2nc(-c3cccnc3)nc3ccccc23)c1O | – | – | 38.6 | 39.8 | – | – | +
O=[N+]([O-])c1cccc(N/N=C/c2cccc3ccccc23)c1 | – | – | 26 | – | – | – | 23
O=C(CNc1ccc2ccccc2c1)N/N=C/c1cc2ccccc2nc1Cl | – | – | 37 | 52 | – | – | –
Cc1noc(C)c1COC(=O)c1cnc(Cl)c(Cl)c1 | – | – | – | – | – | – | ·
Nc1ccc(O)cc1 | · | – | 64 | 50 | 52 | – | –
